Screening results (PubChem)
pPAFAH FP inh = pPAFAH enzyme inhibitors, primary screen, biochemical, fluorescence polarization, human; inhibition, % at 3.39 µM; 1.5% of 330,000 active; recombinant pPAFAH, FP-rhodamine probe fluorescence polarization; AID 463082, 2010;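 active means inhibition above the mean inhibition across the screen plus 3 SD, cut at about 25% in these data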;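 further: inhibitors block binding of the rhodamine activity-based probe so polarization drops; 0% = enzyme with DMSO and 100% = wells lacking pPAFAH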
ARFGAP1 inh = inhibitors of rat ARFGAP1 GAP activity, primary screen, biochemical, fluorescence polarization, GDP tracer. Arfgap1-stimulated ARF1 GTP hydrolysis, GDP FP detection. inhibition, % at 16.5 µM. 0.26% of 360,000 active. AID 651572, 2012;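 active means inhibition above a per-plate limit, mean inhibition of low control wells plus 3 SD, cut at about 25% in these data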;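 further: 0% = DMSO wells with enzyme and 100% = wells lacking Arfgap1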
Target sequence (Q62848 1-136 limits assumed): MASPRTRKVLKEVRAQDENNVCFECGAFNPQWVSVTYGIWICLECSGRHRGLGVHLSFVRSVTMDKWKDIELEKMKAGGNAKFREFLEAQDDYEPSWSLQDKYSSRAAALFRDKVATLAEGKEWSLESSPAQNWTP
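Assay system: Rat Arfgap1 GAP domain (His6, aa 1-136), purified enzyme | Buffer or medium: HEPES 25 mM pH 7.5, NaCl 150 mM, MgCl2, DTT | Schedule: GTP hydrolysis reaction 2 h at 25 °C | Signal: FP of antibody-bound GDP Alexa 633 tracer, ex 620/em 688 nm | Measure: Percent inhibition of Arfgap1-stimulated GTP hydrolysis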
PAFAH1B3 FP inh = PAFAH1B3 enzyme inhibitors, primary screen, biochemical, fluorescence polarization, human. Platelet-activating factor acetylhydrolase IB subunit alpha1 (Homo sapiens), Q15102. 0.28% of 340,000 active. recombinant PAFAH1B3, FP-rhodamine probe. inhibition, % at 3.39 µM;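 active means inhibition above the screen-wide average of all tested compounds plus 3 SD, cut at about 25% in these data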;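 further: 0% = enzyme with DMSO only and 100% = wells lacking PAFAH1B3 protein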
Target sequence (Q15102 whole entry, looked up): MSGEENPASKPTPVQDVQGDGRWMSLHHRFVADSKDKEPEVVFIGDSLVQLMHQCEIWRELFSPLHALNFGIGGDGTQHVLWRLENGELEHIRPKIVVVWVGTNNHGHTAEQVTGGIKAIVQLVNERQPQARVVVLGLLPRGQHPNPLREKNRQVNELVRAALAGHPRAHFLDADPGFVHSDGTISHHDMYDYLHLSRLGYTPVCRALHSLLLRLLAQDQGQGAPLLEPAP
PAFAH1B2 inh = PAFAH1B2 enzyme inhibitors, primary screen, biochemical, fluorescence polarization, human; recombinant PAFAH1B2, FP-rhodamine activity probe; inhibition, % at 3.39 µM; 1.2% of 340,000 active;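 active means inhibition above the mean of all tested compounds plus 3 SD, cut at about 24% in these data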;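 further: 0% = enzyme with DMSO and 100% = wells lacking PAFAH1B2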
Target sequence (P68402 whole entry, looked up): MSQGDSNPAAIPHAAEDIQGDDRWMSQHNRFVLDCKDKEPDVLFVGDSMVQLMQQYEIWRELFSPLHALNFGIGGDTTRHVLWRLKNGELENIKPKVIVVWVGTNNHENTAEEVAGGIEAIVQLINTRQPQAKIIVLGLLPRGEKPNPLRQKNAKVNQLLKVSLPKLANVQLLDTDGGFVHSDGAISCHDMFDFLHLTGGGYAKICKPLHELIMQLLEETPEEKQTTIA
PAFAH2 FP inh = PAFAH2 enzyme inhibitors, primary screen, biochemical, fluorescence polarization, human; 0.99% of 340,000 active; AID 492956, 2010; Platelet-activating factor acetylhydrolase 2, cytoplasmic (Homo sapiens), Q99487; recombinant PAFAH2, FP-rhodamine activity probe; inhibition, % at 3.39 µM;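 active means inhibition above the mean over all tested compounds plus 3 SD, cut at about 30% in these data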;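 further: inhibitors block probe labeling of enzyme so polarization drops; 0% = enzyme with DMSO and 100% = wells lacking PAFAH2 protein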
ASAP1 inh = inhibitors of human ASAP1 ArfGAP activity, primary screen, biochemical, fluorescence polarization; ASAP1-stimulated ARF1 GTP hydrolysis, GDP FP detection; inhibition, % at 16.5 µM; 0.19% of 360,000 active; in the data active means inhibition above about 25%;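 further: 0% = vehicle with enzyme and substrate and 100% = no enzyme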
PAFAH2 FP conf = PAFAH2 enzyme inhibitors, confirmation, biochemical, fluorescence polarization, human; shares compounds with PAFAH2 FP inh; recombinant PAFAH2, FP-rhodamine activity probe; inhibition, % at 3.39 µM; 65% of 2,300 active; AID 493030, 2011;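 active means mean inhibition over three repeats above a set limit taken from the earlier primary screen, cut at about 30% in these data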;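 further: inhibitor blocks binding of rhodamine activity probe so polarization falls; 0% = enzyme with DMSO and 100% = wells lacking PAFAH2 protein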
An asterisk follows results filed as active; . = no result shown. Compounds with a hit are over-represented: about 2.7% of the library has one in this group of screens.

SMILES	pPAFAH FP inh	ARFGAP1 inh	PAFAH1B3 FP inh	PAFAH1B2 inh	PAFAH2 FP inh	ASAP1 inh	PAFAH2 FP conf
O=C(CCS(=O)(=O)c1ccc(F)cc1)N1CCN(c2ccccc2)CC1	8.1	0.9	7.8	4.6	32.3*	-8.8	25.5
CCN(CC(=O)Nc1c(F)cccc1F)C(=O)C1CC(=O)N(CCc2ccc(OC)c(OC)c2)C1 (stereo not drawn)	0.6	2.1	-2.1	7.0	-4.6	13.5	.
O=C(NCc1ccccc1)[C@@H]1CCCN1C(=O)[C@H]1CCCN1C(=O)C1CCCCC1	.	14.4	.	.	.	-0.6	.
CC[C@H](NC(=O)[C@@H](Cc1ccccc1)NC(=O)[C@H]1O[C@@H](n2cnc3c(=O)[nH]c(N)nc32)[C@H](O)[C@@H]1O)c1ccccc1	.	-2.8	.	.	.	-3.7	.
CCOC(=O)C1=C(C(=O)OCC)C2N(Cc3ccc(Br)cc3)c3ccccc3[C@@]23C[C@@H](C(=O)OC)N(S(=O)(=O)c2ccc(F)cc2)C3=N1 (stereo partly drawn)	.	1.2	.	.	.	9.5	.
C#CCN(Cc1ccco1)C(=O)c1nnc2c3cc(OC)ccc3n(S(=O)(=O)c3ccc(OC)cc3)c2n1	.	-3.5	.	.	.	-1.9	.
Cc1cc(N2CCNC[C@@H]2C)ccc1N1CCS(=O)(=O)CC1	.	-14.6	.	.	.	-15.4	.
COc1ccc(-c2cc(C(=O)Nc3cc(C)on3)no2)cc1OC	-0.7	-1.8	10.1	0.8	61.8*	-3.0	-3.1
O=C(N[C@@H](Cc1cccnc1)C(=O)N1CCC[C@H]1C(=O)NC1CCCC1)c1cccs1	.	1.3	.	.	.	9.0	.
O=C(COC(=O)CC(NC(=O)c1ccccc1Cl)c1ccccc1)Nc1cccc(F)c1 (stereo not drawn)	8.2	-6.9	-9.9	5.3	81.7*	4.6	76.5*
COc1cc(C(=O)OCC(=O)NC2CC2)ccc1OCCC(C)C	15.0	0.6	4.6	-4.5	71.1*	11.4	67.7*
Cc1cnc(C(=O)Nc2nnc(SCc3c(Cl)cccc3Cl)s2)cn1	-0.8	6.3	12.6	0.6	59.7*	-3.1	49.7*
O=c1cc(-c2ccco2)nc(SCc2cccc(Cl)c2)[nH]1	4.6	-15.6	1.9	-3.5	32.1*	13.7	17.4
CC(=O)Nc1cccc(C(=O)OCC(=O)NC(C)c2ccc(F)cc2)c1 (stereo not drawn)	-11.2	7.9	9.6	-0.9	46.3*	-6.1	36.0*
O=C(COC(=O)c1ccccc1)NC1CCCC1	6.9	-5.3	5.9	8.1	73.3*	5.2	57.7*
C[C@@H]1CN([C@H](C)CO)C(=O)CCCn2nncc2CO[C@H]1CN(C)Cc1ccc(C(F)(F)F)cc1	.	4.5	.	.	.	10.5	.
O=C(COC(=O)C1C2CC3OC(=O)C1C3C2)Nc1cccc(Cl)c1 (stereo not drawn)	2.1	1.3	6.9	5.7	76.6*	7.8	83.6*
CCOc1ccc(C(=O)NCC(=O)OCC(=O)NC2CCCC2)cc1	5.5	-8.2	10.1	5.2	36.3*	2.9	21.4
O=c1[nH]c2cc(C(F)(F)F)ccc2n1-c1cc(C(F)(F)F)ccc1O	12.8	-8.3	-3.1	2.0	49.1*	-18.8	41.7*
COc1ccc(NC(=O)COC(=O)c2ccc(-n3cnnn3)cc2)cc1Cl	-0.6	23.6	0.9	-3.7	35.3*	7.5	27.3
COc1ccc(C(=O)OCC(=O)NC2CC2)cc1F	0.3	7.5	8.9	0.9	49.4*	4.7	30.5*
O=C(CN1C(=O)C2CC=CCC2C1=O)Nc1nnc(SCc2c(Cl)cccc2Cl)s1 (stereo not drawn)	11.8	9.3	-0.2	9.1	77.8*	3.8	74.3*
O=C(COC(=O)c1ccco1)Nc1ccc([N+](=O)[O-])cc1Cl	-1.5	2.7	6.0	0.6	40.6*	-9.5	22.9
C[C@H](O)[C@@H]1C(=O)N2CCc3c([nH]c4cccc(-c5ccccc5)c34)[C@@H]2C[C@@H]1N(C)C(=O)c1ccco1	.	5.7	.	.	.	13.7	.
Cc1ccccc1C(=O)OCn1nnc2ccccc2c1=O	6.8	-3.2	3.2	7.2	9.0	-8.5	.
SMILES	pPAFAH FP inh	ARFGAP1 inh	PAFAH1B3 FP inh	PAFAH1B2 inh	PAFAH2 FP inh	ASAP1 inh	PAFAH2 FP conf
CCCCCCCCN1C(=O)[C@@H](CC(=O)NCCC(C)C)C[C@@]2(C(=O)OC)C1=C[C@H](C(C)(C)C)O[C@@H]2C	.	2.8	.	.	.	-8.6	.
Cc1ccc2c(c1)c1c(n2CC(O)CN2CCOCC2)CCCC1 (stereo not drawn)	7.9	.	.	.	.	.	.
O=C(C(=O)N1CCC(CNC(=O)C2COc3ccccc3O2)CC1)c1cccs1 (stereo not drawn)	.	0.5	.	.	.	1.0	.
Cc1ccc(CN2CC(C(=O)Nc3nnc(SCc4c(Cl)cccc4Cl)s3)CC2=O)cc1 (stereo not drawn)	17.1	3.5	-2.4	-1.4	22.4	5.2	.
CC1Cc2ccccc2N1S(=O)(=O)c1cccc(C(=O)OCC(=O)NCc2ccco2)c1 (stereo not drawn)	18.1	-2.2	3.5	9.9	33.2*	5.8	22.4
CN1OC[C@@H]2CN[C@H](c3ccc(N4CCCCC4)cc3)C[C@@H]21	.	-1.0	.	.	.	-2.7	.
CCOc1ccc(C(=O)CCC(=O)N2CCN(S(=O)(=O)c3cccc(F)c3)CC2)cc1	2.6	19.0	2.2	5.2	3.2	10.8	.
CCn1nc(C)c(Br)c1-c1nc(CS(=O)(=O)c2ccc(F)cc2)no1	-2.9	-15.1	9.2	10.2	3.8	-6.5	.
COc1ccc(CCNC(=O)COC(=O)/C=C/c2ccc(OC)cc2OC)cc1	19.5	9.1	12.5	4.8	71.5*	14.3	58.2*
COc1ccc2c(c1)[C@]1(C(=O)N2C)C2=C(CCCC2=O)Oc2cc(C)oc(=O)c21	.	-7.0	.	.	.	-8.5	.
CC(=O)CCN1CCSCCS1(=O)=O	.	-9.8	.	.	.	-11.0	.
CC1(C)CC(=NOC(=O)c2ccccc2)CC(C)(C)N1O	3.1	-2.6	8.0	6.3	33.0*	-12.4	31.8*
CN(C)S(=O)(=O)c1ccc(C(=O)N2CCN(S(=O)(=O)c3cccs3)CC2)cc1	2.1	5.7	-3.5	4.4	41.8*	10.1	39.2*
Cc1ccnc(N=Cc2nc(-c3ccccc3Br)oc2O)c1	0.2	3.6	9.9	1.8	63.5*	6.9	60.2*
CNc1ncnc2c1ncn2-c1ccccc1	.	-10.6	6.7	3.4	2.4	-7.6	.
Cc1ccc(C(=O)O/N=C2\CCS(=O)(=O)c3sccc32)cc1	6.1	-0.4	-2.0	0.2	87.7*	-7.9	83.3*
COc1ccc(N2C(=O)c3n[nH]c(C)c3C2c2ccccc2)cc1 (stereo not drawn)	.	3.1	.	.	.	3.2	.
CN(C)C(=O)CCc1ccc2c3c([nH]c2c1)[C@]1(C)[C@@H](C(=O)N2CCOCC2)C[C@H](CC(=O)NCC24CC5CC(CC(C5)C2)C4)C(=O)N1CC3	14.5	6.6	3.4	3.2	2.4	-5.7	.
